According to ChEMBL document CHEMBL1649147, “Antistaphylococcal activity of dihydrophthalazine antifolates, a family of novel antibacterial drugs” (2009):
In brackets after ≈: the same amount, converted by molar mass.

How the values were obtained:
[1] = tested on: coagulase-negative staphylococci; assay: Antibacterial activity against methicillin-resistant coagulase-negative staphylococci by agar dilution method
Staphylococcus aureus [2] = assay: Antibacterial activity against Tmp-susceptible Staphylococcus aureus by agar dilution method; format: functional
In short: (§1)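 MICs by agar dilution on Mueller-Hinton agar following CLSI guidelines. S. aureus ATCC 29213 and E. faecalis ATCC 29212 were run as quality controls with each set, and test-strain MICs were kept only if control MICs fell within acceptable ranges.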

[3] = tested on: Staphylococcus epidermidis; assay: Antibacterial activity against coagulase-negative Staphylococcus epidermidis 057 after 10 passages in MBH without antibiotic by agar dilution method; format: functional
In short: (§2)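 After drug-selective serial passage, selected clones were passaged 10 times in antibiotic-free MHB. MICs were then redetermined, and the change is expressed as log2 dilution steps.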

[4] = tested on: coagulase-negative staphylococci; assay: Antibacterial activity against methicillin-susceptible coagulase-negative staphylococci by agar dilution method
Staphylococcus aureus [5] = assay: Antibacterial activity against methicillin-susceptible Staphylococcus aureus ATCC 29213 by broth macrodilution method; format: functional; conditions: ATCC29213
Staphylococcus aureus [6] = assay: Antibacterial activity against methicillin-resistant Staphylococcus aureus 145 by broth macrodilution method; format: functional
Staphylococcus aureus [7] = assay: Antibacterial activity against methicillin-susceptible Staphylococcus aureus 505 by broth macrodilution method; format: functional
Staphylococcus aureus [8] = assay: Antibacterial activity against Staphylococcus aureus 145 assessed as change in MIC by agar dilution method after serial passages in the absence of antibiotic relative to control; format: functional
In short: as §2

[9] = tested on: Staphylococcus epidermidis; assay: Antibacterial activity against coagulase-negative Staphylococcus epidermidis 051 by agar dilution method; format: functional
In short: as §1

[10] = tested on: Staphylococcus epidermidis; assay: Antibacterial activity against methicillin-resistant coagulase-negative Staphylococcus epidermidis 345 by broth macrodilution method; format: functional
[11] = tested on: Staphylococcus epidermidis; assay: Antibacterial activity against methicillin-susceptible coagulase-negative Staphylococcus epidermidis 057 by broth macrodilution method; format: functional
[12] = tested on: Staphylococcus epidermidis; assay: Antibacterial activity against methicillin-resistant, vancomycin-intermediate coagulase-negative Staphylococcus epidermidis 225 by agar dilution method; format: functional
In short: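 Agar dilution on Mueller-Hinton agar per CLSI guidelines. S. aureus ATCC 29213 and E. faecalis ATCC 29212 were run with each set, and test MICs were accepted only when the control strains fell within acceptable ranges.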

[13] = tested on: Staphylococcus epidermidis; assay: Antibacterial activity against coagulase-negative Staphylococcus epidermidis 345 assessed as change in MIC by agar dilution method after serial passages in the absence of antibiotic relative to control; format: functional
In short: as §2

[14] = tested on: Staphylococcus epidermidis; assay: Antibacterial activity against coagulase-negative Staphylococcus epidermidis 345 by agar dilution method; format: functional
In short: as §1

[15] = tested on: Staphylococcus epidermidis; assay: Antibacterial activity against methicillin-susceptible coagulase-negative Staphylococcus epidermidis 051 by broth macrodilution method; format: functional
[16] = tested on: Staphylococcus epidermidis; assay: Antibacterial activity against coagulase-negative Staphylococcus epidermidis 225 assessed as change in MIC by agar dilution method after serial passages in presence of antibiotic relative to control; format: functional
In short: (§3)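 Serial passage under drug. Inoculum was ~1 × 10^6 CFU/ml from overnight MHA growth, in 1 ml MHB at 35°C for 24 h. Drug ranged from 4 log2 steps above to 3 log2 steps below the MIC. […] MIC change is given as log2 steps.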

[17] = tested on: Staphylococcus epidermidis; assay: Antibacterial activity against coagulase-negative Staphylococcus epidermidis 345 assessed as change in MIC by agar dilution method after serial passages in presence of antibiotic relative to control; format: functional
In short: as §3

[18] = tested on: coagulase-negative staphylococci; assay: Antibacterial activity against Tmp-resistant coagulase-negative staphylococci by agar dilution method
Staphylococcus aureus [19] = assay: Antibacterial activity against Tmp-resistant Staphylococcus aureus by agar dilution method; format: functional
In short: as §1

Staphylococcus aureus [20] = assay: Antibacterial activity against methicillin-resistant Staphylococcus aureus ATCC 43300 after 50 passages by agar dilution method; format: functional; conditions: ATCC43300
In short: as §3

Staphylococcus aureus [21] = assay: Antibacterial activity against vancomycin-resistant Staphylococcus aureus VRS1 after 10 passages in MHB without antibiotic by agar dilution method; format: functional
In short: (§4)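 Clones from the end of drug passage were transferred 10 times in MHB without antibiotic, then retested by agar dilution. MIC change is expressed as log2 dilution steps.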

Staphylococcus aureus [22] = assay: Antibacterial activity against vancomycin-resistant Staphylococcus aureus VRS1 assessed as change in MIC by agar dilution method after serial passages in the absence of antibiotic relative to control; format: functional
In short: as §4

[23] = tested on: Staphylococcus epidermidis; assay: Antibacterial activity against coagulase-negative Staphylococcus epidermidis 057 by agar dilution method; format: functional
In short: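 Agar dilution MIC determined on Mueller-Hinton agar following CLSI guidelines. S. aureus ATCC 29213 and Enterococcus faecalis ATCC 29212 were run as quality controls with each set, and test MICs were accepted only when the control MICs fell within acceptable ranges. Test organism was a coagulase-negative S. epidermidis strain.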

Staphylococcus aureus [24] = assay: Antibacterial activity against methicillin-resistant Staphylococcus aureus 507 by broth macrodilution method; format: functional
[25] = tested on: Staphylococcus epidermidis; assay: Antibacterial activity against coagulase-negative Staphylococcus epidermidis 345 after 10 passages in MBH without antibiotic by agar dilution method; format: functional
In short: as §2

[26] = tested on: Staphylococcus epidermidis; assay: Antibacterial activity against coagulase-negative Staphylococcus epidermidis 057 assessed as change in MIC by agar dilution method after serial passages in presence of antibiotic relative to control; format: functional
In short: as §3

[27] = tested on: Staphylococcus epidermidis; assay: Antibacterial activity against coagulase-negative Staphylococcus epidermidis 051 assessed as change in MIC by agar dilution method after serial passages in presence of antibiotic relative to control; format: functional
In short: as §3

Staphylococcus aureus [28] = assay: Antibacterial activity against Staphylococcus aureus 505 assessed as change in MIC by agar dilution method after serial passages in presence of antibiotic relative to control; format: functional
In short: as §3

[29] = tested on: Staphylococcus epidermidis; assay: Antibacterial activity against coagulase-negative Staphylococcus epidermidis 051 assessed as change in MIC by agar dilution method after serial passages in the absence of antibiotic relative to control; format: functional
In short: as §2

Staphylococcus aureus [30] = assay: Antibacterial activity against vancomycin-resistant Staphylococcus aureus VRS1 assessed as change in MIC by agar dilution method after serial passages in presence of antibiotic relative to control; format: functional
In short: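 Daily serial passage for up to 50 days at 35°C for 24 h in 1 ml MHB. […] Each transfer used 10 µl from the tube nearest the MIC (1–2 dilutions below) with the same turbidity as the drug-free control. […] MICs were measured by agar dilution, with changes given as log2 steps.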

[31] = tested on: Staphylococcus epidermidis; assay: Antibacterial activity against methicillin-resistant coagulase-negative Staphylococcus epidermidis 197 after 50 passages by agar dilution method; format: functional
In short: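 Daily serial passage for up to 50 days at 35°C for 24 h in 1 ml MHB. Each transfer used 10 µl from the tube nearest the MIC (1–2 dilutions below) with the same turbidity as the drug-free control. MICs were measured by agar dilution, with changes given as log2 steps.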

Staphylococcus aureus [32] = assay: Antibacterial activity against Staphylococcus aureus 145 assessed as change in MIC by agar dilution method after serial passages in presence of antibiotic relative to control; format: functional
In short: as §3

Staphylococcus aureus [33] = assay: Antibacterial activity against methicillin-susceptible, vancomycin-intermediate Staphylococcus aureus 505 by broth macrodilution method; format: functional
Staphylococcus aureus [34] = assay: Antibacterial activity against Staphylococcus aureus ATCC 29213 assessed as change in MIC by agar odilution method after serial passages in presence of antibiotic relative to control; format: functional, ATCC29213
In short: as §3

Staphylococcus aureus [35] = assay: Antibacterial activity against Staphylococcus aureus 145

## COc1cc(Cc2cnc(N)nc2N)cc(/C=C/C(=O)N2N=Cc3ccccc3C2c2cnc(N(C)C)nc2)c1OC (centres undefined)
[1]
  MIC50: 0.06 µg/mL (≈ 0.106 µM)
  MIC90: 0.5 µg/mL (≈ 0.884 µM)
Staphylococcus aureus [2]
  MIC50: 0.03 µg/mL (≈ 0.053 µM)
  MIC90: 0.03 µg/mL (≈ 0.053 µM)
[3]
  MIC: 128 µg/mL (≈ 226 µM)
[4]
  MIC90: 0.03 µg/mL (≈ 0.053 µM)
Staphylococcus aureus [5]
  MIC: 0.06 µg/mL (≈ 0.106 µM)
Staphylococcus aureus [6]
  MIC: 0.25 µg/mL (≈ 0.442 µM)
Staphylococcus aureus [7]
  MIC: 0.125 µg/mL (≈ 0.221 µM)
Staphylococcus aureus [8]
  fold change (FC): 0
[9]
  MIC: 0.125 µg/mL (≈ 0.221 µM)
[10]
  MIC: 0.06 µg/mL (≈ 0.106 µM)
[11]
  MIC: 4 µg/mL (≈ 7.07 µM)
[12]
  MIC: 0.25 µg/mL (≈ 0.442 µM)
[13]
  fold change (FC): -7
[14]
  MIC: 0.06 µg/mL (≈ 0.106 µM)
[15]
  MIC: 0.125 µg/mL (≈ 0.221 µM)
[16]
  fold change (FC): 10
[17]
  fold change (FC): 12
[18]
  MIC50: 0.125 µg/mL (≈ 0.221 µM)
  MIC90: 0.5 µg/mL (≈ 0.884 µM)
Staphylococcus aureus [19]
  MIC50: 0.25 µg/mL (≈ 0.442 µM)
  MIC90: 0.5 µg/mL (≈ 0.884 µM)
Staphylococcus aureus [20]
  MIC: 1 µg/mL (≈ 1.77 µM)
Staphylococcus aureus [21]
  MIC: > 128 µg/mL
Staphylococcus aureus [22]
  fold change (FC): 0
[23]
  MIC: 8 µg/mL (≈ 14.1 µM)
Staphylococcus aureus [24]
  MIC: 0.125 µg/mL (≈ 0.221 µM)
[25]
  MIC: 2 µg/mL (≈ 3.54 µM)
[26]
  fold change (FC): 5
[27]
  fold change (FC): 11
Staphylococcus aureus [28]
  fold change (FC): 8
[29]
  fold change (FC): -6
Staphylococcus aureus [30]
  fold change (FC): 10
[31]
  MIC: 0.125 µg/mL (≈ 0.221 µM)
Staphylococcus aureus [32]
  fold change (FC): 10
Staphylococcus aureus [33]
  MIC: 0.03 µg/mL (≈ 0.053 µM)
Staphylococcus aureus [34]
  fold change (FC): 3
Staphylococcus aureus [35]
  MIC: 0.25 µg/mL (≈ 0.442 µM)
